The text below walks through data of ChEMBL document CHEMBL1255269 (Antimicrob Agents Chemother, 2008).

Activity calls are given as the source filed them.

The nature of data set [1]: Volume of distribution in pigeon at 30 mg/kg, iv by naive pooling approach. The following applies: columba livia, in vivo. The class given is ADME, organism-based. On the set-up: dose 30 mg/kg, route intravenous. A digest of the protocol: (§1)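 Crossover design, one week apart, 24 homing pigeons. […] Blood taken at 0.25–8 h, six samples per time point; plasma assayed by HPLC-UV (linear 0.05–20 μg/ml). Data fitted by naive pooling, iv biexponential and oral triexponential two-compartment models, plus nonlinear mixed-effects modelling; F derived from mean AUC0–∞.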

A short description of data set [2]: Mean residence time in pigeon at 30 mg/kg, iv by naive pooling approach. Type of data set: ADME, organism-based. On the set-up: dose 30 mg/kg, route intravenous. The following applies: columba livia, in vivo, read-out: Time. The essentials: as §1
A short description of data set [3]: Half life at beta phase in pigeon at 30 mg/kg, iv by naive pooling approach. Type of data set: ADME, organism-based. On the set-up: dose 30 mg/kg, route intravenous. To be noted: columba livia, in vivo. The essentials: as §1
Data set [4] can be described thus: Half life at beta phase in pigeon at 30 mg/kg, po by naive pooling approach. Type of data set: ADME, organism-based. On the set-up: dose 30 mg/kg, route oral. The following applies: columba livia, in vivo. A digest of the protocol: as §1
The nature of data set [5]: Oral bioavailability in pigeon at 30 mg/kg, po by naive pooling approach. The class given is ADME, organism-based. To be noted: columba livia, in vivo. The essentials: as §1
The nature of data set [6]: Tmax in pigeon at 30 mg/kg, po by naive pooling approach. Type of data set: ADME, organism-based. More on the design: dose 30 mg/kg, route oral. To be noted: columba livia, in vivo. A digest of the protocol: as §1
A short description of data set [7]: Cmax in pigeon at 30 mg/kg, po by naive pooling approach. The class given is ADME, organism-based. To be noted: columba livia, in vivo. On the set-up: dose 30 mg/kg, route oral. The essentials:
as §1

Data set [8] in a line: Volume of distribution in central compartment in pigeon at 30 mg/kg, iv. On the set-up: dose 30 mg/kg, route intravenous. To be noted: columba livia, in vivo. Type of data set: ADME, organism-based. A digest of the protocol:
as §1

A short description of data set [9]: Oral bioavailability in pigeon at 30 mg/kg, po. The class given is ADME, organism-based. The following applies: columba livia, in vivo. The essentials:
as §1

A short description of data set [10]: Plasma protein binding in pigeon at 10 ug/ml. The class given is ADME, cell-free. The following applies: columba livia, read-out: PPB (converted). The essentials: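 Ultrafiltration through a 30K membrane, free drug in the ultrafiltrate measured by HPLC. Bound drug taken as total minus free.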
For data set [11], the system named is Salmonella typhimurium. In words: Antimicrobial activity against Salmonella enterica subsp. enterica serovar Typhimurium PT99/DAB69 at 2 ug/ml after 16 hrs. The class given is functional. A digest of the protocol: (§2)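 Killing curve in Mueller-Hinton broth inoculated with 5 × 10^5 CFU of the strain (grown in LB, 37°C, 16 h, static). […] Tenfold dilutions plated onto Mueller-Hinton agar at several time points after inoculation; the decrease in log10 CFU is read at 16 h.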

Data set [12] concerns Salmonella typhimurium. In words: Antimicrobial activity against Salmonella enterica subsp. enterica serovar Typhimurium PT99/DAB69 at 4 ug/ml after 16 hrs. Type of data set: functional. A digest of the protocol: as §2
Data set [13] has as its system Salmonella typhimurium. In words: Antimicrobial activity against Salmonella enterica subsp. enterica serovar Typhimurium PT99/DAB69 in pigeon kidney assessed as decrease in bacterial count relative to untreated control. Type of data set: functional, organism-based. A digest of the protocol: (§3)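 Homing pigeons, 10 per group, housed individually. Crop inoculation with 10^8 CFU in 1 ml PBS. […] Tissue CFU per gram counted by plating tenfold dilutions on brilliant green agar, with enrichment in buffered peptone water and tetrathionate broth if direct plating was negative.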

Data set [14] deals with Salmonella typhimurium. As to the kind of experiment: Antimicrobial activity against Salmonella enterica subsp. enterica serovar Typhimurium PT99/DAB69 in pigeon spleen assessed as decrease in bacterial count relative to untreated control. Type of data set: functional, organism-based. The essentials: as §3
The test system of data set [15] is Columba livia. As to the kind of experiment: Drug uptake in Salmonella enterica subsp. enterica serovar Typhimurium PT99/DAB69 infected pigeon at 26 to 45 mg/kg. The class given is ADME, organism-based. More on the design: dose 26-45 mg/kg. The following applies: in vivo.
Data set [16] can be described thus: in vivo. To be noted: columba livia, plasma, iv, 30 mg/kg.
Data set [17] is described as follows: in vivo. The following applies: columba livia, plasma, po, 30 mg/kg.
Data set [18] in a line: in vivo. The following applies: columba livia, plasma, iv, 30 mg/kg. The source holds these as a separate data set.
The nature of data set [19]: in vivo. The following applies: columba livia, plasma, po, 30 mg/kg. This is another data set of the same source.

The Vd is a proportionality between amount in the body and measured concentration, not a real space. As a reminder, the half-life is the time needed for the level to fall by half in the phase considered. Low readings indicate rapid decline, high ones slow decline. The term bioavailability denotes the share of a dose that reaches the circulation, judged against a reference dose that is usually intravenous. By Tmax is commonly meant the time at which the peak concentration occurs. The Cmax is the maximum level reached in the sampled fluid or tissue. For orientation: AUC(0-inf) means total exposure, with the tail of the curve extrapolated. A high value points to more exposure.

Take `CS(=O)(=O)c1ccc([C@@H](O)[C@@H](CF)NC(=O)C(Cl)Cl)cc1` [FLORFENICOL]: the Vd came to 2.02 L/kg in [1] and 0.88 L/kg in [8]. Further, the MRT in data set [2] was found to be 1.43 h. Besides, the half-life in data set [3] was 1.73 h; in [4], 2.69 h. Besides, the bioavailability in data set [5] came out at 58.5%; in data set [9] it was 60%. In addition, in data set [6], the Tmax was found to be 0.69 h. The compound also had a Cmax in data set [7] of 5100 ng/mL. In [10], the fraction unbound at 10 ug/ml is 0.288. Besides, the log10cfu in data set [11] is given as 1; in data set [12], 2. Moreover, the result in [13] and in [14] was inactive. In addition, the Drug uptake in data set [15] stood at 35 mg/kg. Further, the AUC(0-inf) in data set [16] was found to be 21300 ng·h/mL; in data set [17] it was 12500 ng·h/mL; in data set [18] it was 22700 ng·h/mL; in data set [19], 13100 ng·h/mL.
